Data from ChEMBL document CHEMBL1649304, “Efficacy of posaconazole as treatment and prophylaxis against Fusarium solani” (Antimicrob Agents Chemother, 2010).
Converted amounts (≈) assume the structure as drawn. The source made the active and inactive calls. No cut-off for these calls is given here.

Legend:
[1] = test system: Fusarium solani; assay: Antifungal activity against inoculum of 1x10^4 conidia/ml Fusarium solani isolate 95-2478 after 24 hrs by XTT assay; format: functional, organism-based; conditions: isolate 95-2478, 24 h
Summary of the method: (§1)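 Isolate 95-2478 conidia were grown 10 days at 37°C on potato dextrose agar. They were exposed in microtiter trays to posaconazole (DMSO stock; final 0 to 8 μg/ml) in RPMI with 2% glucose and 0.165 M MOPS, pH 7.0. Incubation ran 24 or 48 h, and XTT reduction was read at 492 nm in triplicate. Absorbance was expressed as percent of growth control, and IC50/IC90 came from a four-parameter inhibitory sigmoid fit.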

[2] = test system: Fusarium solani; assay: Antifungal activity against high inoculum 2.9 x 10^6 conidia/animal Fusarium solani infected in ICR mouse assessed as bacterial count in kidney tissue at 12.5 mg/kg, po BID treated after 12 hrs of inoculation; format: functional
Summary of the method: (§2)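 Outbred ICR mice were made neutropenic with 5-fluorouracil 150 mg/kg i.v. 1 day before i.v. infection with F. solani isolate 95-2478 conidia (0.2 ml). Posaconazole oral suspension was given by gavage BID from 12 h after inoculation until day 9. Kidneys from moribund animals were homogenized and plated on potato dextrose agar, and CFU/g was counted after 48 h. Group medians were compared with untreated controls by Mann-Whitney.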

[3] = test system: Fusarium solani; assay: Antifungal activity against inoculum range 7.7 x 10^4 to 7.8 x 10^4 conidia/animal Fusarium solani infected in ICR mouse assessed as rate of survival at 6.25 mg/kg, po BID treated after 12 hrs of inoculation; format: functional, organism-based; design: dose 6.25 mg/kg
Summary of the method: (§3)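 Neutropenic ICR mice (5-fluorouracil 150 mg/kg i.v., day −1) were infected i.v. with F. solani 95-2478 conidia. Posaconazole oral suspension was gavaged BID starting 12 h postinoculation and continued to day 9, then mice were followed off therapy to day 15. Moribund mice were euthanized and death was recorded the next day. Median and percent survival come from Kaplan-Meier curves versus untreated controls.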

[4] = test system: Fusarium solani; assay: Antifungal activity against low - inoculum 7.5 x 10^4 conidia/ml Fusarium solani infected in ICR mouse assessed as bacterial count in kidney tissue at 12.5 mg/kg, po BID treated 2 days prior of infection; format: functional
Summary of the method: (§4)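 Prophylaxis model: posaconazole oral suspension was given by gavage BID starting 2 days before i.v. conidial challenge and continued to day 9. ICR mice were made neutropenic with 5-fluorouracil 150 mg/kg i.v. 1 day pre-inoculation, with n ≥10 per regimen. Kidneys were homogenized and plated on potato dextrose agar, and CFU/g was read after 48 h. Results were compared with untreated controls by Mann-Whitney.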

[5] = test system: Fusarium solani; assay: Antifungal activity against inoculum range 7.7 x 10^4 to 7.8 x 10^4 conidia/animal Fusarium solani infected in ICR mouse assessed as bacterial count in kidney tissue at 50 mg/kg, po BID treated after 12 hrs of inoculation; format: functional; summary of the method: as §2
[6] = test system: Fusarium solani; assay: Antifungal activity against high inoculum 2.9 x 10^6 conidia/animal Fusarium solani infected in ICR mouse assessed as rate of survival at 25 mg/kg, po BID treated after 12 hrs of inoculation; format: functional, organism-based; design: dose 25 mg/kg; summary of the method: as §3
[7] = test system: Fusarium solani; assay: Antifungal activity against mid- inoculum 6.5 x 10^5 conidia/ml Fusarium solani infected in ICR mouse assessed as bacterial count in kidney tissue at 6.25 mg/kg, po BID treated 2 days prior of infection; format: functional; summary of the method: as §4
[8] = test system: Fusarium solani; assay: Antifungal activity against high inoculum 2.9 x 10^6 conidia/animal Fusarium solani infected in ICR mouse assessed as bacterial count in kidney tissue at 6.25 mg/kg, po BID treated after 12 hrs of inoculation; format: functional; summary of the method: as §2
[9] = test system: Fusarium solani; assay: Antifungal activity against inoculum range 6.5 x 10^5 to 6.8 x 10^5 conidia/animal Fusarium solani infected in ICR mouse assessed as bacterial count in kidney tissue at 12.5 mg/kg, po BID treated after 12 hrs of inoculation; format: functional; summary of the method: as §2
[10] = test system: Fusarium solani; assay: Antifungal activity against inoculum range 6.5 x 10^5 to 6.8 x 10^5 conidia/animal Fusarium solani infected in ICR mouse assessed as bacterial count in kidney tissue at 6.25 mg/kg, po BID treated after 12 hrs of inoculation; format: functional; summary of the method: as §2
[11] = test system: Fusarium solani; assay: Antifungal activity against inoculum range 7.7 x 10^4 to 7.8 x 10^4 conidia/animal Fusarium solani infected in ICR mouse assessed as rate of survival at 12.5 mg/kg, po BID treated after 12 hrs of inoculation; format: functional, organism-based; design: dose 12.5 mg/kg; summary of the method: as §3
[12] = test system: Fusarium solani; assay: Antifungal activity against low - inoculum 7.5 x 10^4 conidia/ml Fusarium solani infected in ICR mouse assessed as rate of survival at 50 mg/kg, po BID treated 2 days prior of infection; format: functional, organism-based; design: dose 50 mg/kg
Summary of the method: (§5)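 Dosing began 2 days before i.v. F. solani 95-2478 challenge in ICR mice made neutropenic with 5-fluorouracil (150 mg/kg i.v., day −1). Posaconazole oral suspension was gavaged BID through day 9, with observation off drug until day 15, n ≥10 per regimen. Moribund animals were euthanized and scored dead the next day. Kaplan-Meier median survival was compared with untreated controls.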

[13] = test system: Fusarium solani; assay: Antifungal activity against mid- inoculum 6.5 x 10^5 conidia/ml Fusarium solani infected in ICR mouse assessed as bacterial count in kidney tissue at 12.5 mg/kg, po BID treated 2 days prior of infection; format: functional; summary of the method: as §4
[14] = test system: Fusarium solani; assay: Antifungal activity against inoculum range 6.5 x 10^5 to 6.8 x 10^5 conidia/animal Fusarium solani infected in ICR mouse assessed as rate of survival at 6.25 mg/kg, po BID treated after 12 hrs of inoculation; format: functional, organism-based; design: dose 6.25 mg/kg; summary of the method: as §3
[15] = test system: Fusarium solani; assay: Antifungal activity against inoculum of 1x10^4 conidia/ml Fusarium solani isolate 95-2478 after 48 hrs by XTT assay; format: functional, organism-based; conditions: isolate 95-2478, 48 h; summary of the method: as §1
[16] = test system: Fusarium solani; assay: Antifungal activity against low - inoculum 7.5 x 10^4 conidia/ml Fusarium solani infected in ICR mouse assessed as rate of survival at 12.5 mg/kg, po BID treated 2 days prior of infection; format: functional, organism-based; design: dose 12.5 mg/kg; summary of the method: as §5
[17] = test system: Fusarium solani; assay: Antifungal activity against inoculum range 7.7 x 10^4 to 7.8 x 10^4 conidia/animal Fusarium solani infected in ICR mouse assessed as bacterial count in kidney tissue at 25 mg/kg, po BID treated after 12 hrs of inoculation; format: functional; summary of the method: as §2
[18] = test system: Fusarium solani; assay: Antifungal activity against mid- inoculum 6.5 x 10^5 conidia/ml Fusarium solani infected in ICR mouse assessed as rate of survival at 12.5 mg/kg, po BID treated 2 days prior of infection; format: functional, organism-based; design: dose 12.5 mg/kg; summary of the method: as §5
[19] = test system: Fusarium solani; assay: Antifungal activity against inoculum range 6.5 x 10^5 to 6.8 x 10^5 conidia/animal Fusarium solani infected in ICR mouse assessed as bacterial count in kidney tissue at 25 mg/kg, po BID treated after 12 hrs of inoculation; format: functional; summary of the method: as §2
[20] = test system: Fusarium solani; assay: Antifungal activity against inoculum of 1x10^5 conidia/ml Fusarium solani isolate 95-2478 after 24 hrs by XTT assay; format: functional, organism-based; conditions: isolate 95-2478, 24 h; summary of the method: as §1
[21] = test system: Fusarium solani; assay: Antifungal activity against high inoculum 2.9 x 10^6 conidia/animal Fusarium solani infected in ICR mouse assessed as bacterial count in kidney tissue at 50 mg/kg, po BID treated after 12 hrs of inoculation; format: functional; summary of the method: as §2
[22] = test system: Fusarium solani; assay: Antifungal activity against inoculum range 6.5 x 10^5 to 6.8 x 10^5 conidia/animal Fusarium solani infected in ICR mouse assessed as rate of survival at 50 mg/kg, po BID treated after 12 hrs of inoculation; format: functional, organism-based; design: dose 50 mg/kg; summary of the method: as §3

## CC[C@@H]([C@H](C)O)n1ncn(-c2ccc(N3CCN(c4ccc(OC[C@@H]5CO[C@@](Cn6cncn6)(c6ccc(F)cc6F)C5)cc4)CC3)cc2)c1=O [POSACONAZOLE]
[1]
  IC50: 1.7 µg/mL (≈ 2.43 µM)
  IC90: 4.1 µg/mL (≈ 5.85 µM)
[2]
  log10CFU/g: 5.3
[3]
  Activity: Active
[4]
  log10CFU/g: 4.4
[5]
  log10CFU/g: 4.6
[6]
  Activity: Active
[7]
  log10CFU/g: 5.6
[8]
  log10CFU/g: 5.6
[9]
  log10CFU/g: 5.8
[10]
  log10CFU/g: 6
[11]
  Activity: Active
[12]
  Activity: Active
[13]
  log10CFU/g: 5.5
[14]
  Activity: Active
[15]
  IC50: 4.7 µg/mL (≈ 6.71 µM)
  IC90: > 8 µg/mL
[16]
  Activity: Active
[17]
  log10CFU/g: 5
[18]
  Activity: Active
[19]
  log10CFU/g: 5.6
[20]
  IC90: 7.2 µg/mL (≈ 10.3 µM)
[20]; read-out: IC90
  IC90: > 8 µg/mL
[21]
  log10CFU/g: 5.2
[22]
  Activity: Active
